{"data": "Measured values of several laboratories", "target": "Calcium/calmodulin-dependent protein kinase type II subunit gamma (CAMK2G, Homo sapiens, UniProt Q13555)"}
{"SMILES": "CC/C(=N\\NC(=O)NCc1cccc(O)c1)c1ccc(O)c(C)c1O", "test": "enzyme activity, inhibitor", "setting": "0.1 µM", "endpoint": "inhibition", "value": "-5.1%"}
{"SMILES": "CNC(=O)Nc1ccc2c(c1)CC[C@@]21OC(=O)N(CC(=O)N(Cc2ccc(F)cc2)[C@@H](C)C(F)(F)F)C1=O", "test": "cell-free assay, competition with immobilised ligand", "setting": "1 µM", "endpoint": "remaining binding", "value": "76%"}
{"SMILES": "CS(=O)(=O)CCNCc1ccc(-c2ccc3ncnc(Nc4ccc(OCc5cccc(F)c5)c(Cl)c4)c3c2)o1", "test": "cell-free assay", "setting": "0.5 µM", "endpoint": "remaining signal", "value": "111%"}
{"SMILES": "Cc1ccc(C(=O)Nc2ccc(CN3CCN(C)CC3)c(C(F)(F)F)c2)cc1C#Cc1cnc2cccnn12", "test": "cell-free assay", "setting": "23.5 nM", "endpoint": "remaining signal", "value": "98%"}
{"SMILES": "Cc1cnc(NC2CCOCC2)nc1-n1cnc(C(=O)NC(CN)c2cc(F)cc(Cl)c2)c1 (centres unmarked)", "test": "enzyme activity, inhibitor, radiometric", "setting": "1 µM", "endpoint": "remaining activity", "value": "88%"}
{"SMILES": "O=c1nc(-c2ccccn2)sc2ccccc12", "test": "binding, competition with immobilised ligand", "setting": "1 µM", "endpoint": "remaining binding", "value": "96%"}
{"SMILES": "C[C@@H]1CCN(C(=O)CC#N)C[C@@H]1N(C)c1ncnc2[nH]ccc12", "test": "cell-free assay", "setting": "0.5 µM", "endpoint": "remaining signal", "value": "127%"}
{"SMILES": "CN(C)c1ncnc(-c2ccc3nc(Nc4cc(CN5CCN(C(=O)CC(F)(F)F)CC5)ccn4)[nH]c3c2)c1Cl", "test": "cell-free assay, competition with immobilised ligand", "setting": "1 µM", "endpoint": "remaining binding", "value": "100%"}
{"SMILES": "CC(C)c1ccc(NC(=O)c2cccs2)c(-c2nc3ccccc3[nH]c2=O)c1", "test": "enzyme activity, inhibitor", "setting": "1 µM", "endpoint": "activity vs control", "value": "100%"}
{"SMILES": "COc1cc(-c2cc(-c3ccc(N4CCNCC4)cc3)cnc2C)cc(OC)c1OC", "test": "enzyme activity, inhibitor", "setting": "0.1 µM", "endpoint": "inhibition", "value": "1%"}
{"SMILES": "Cc1ccc(NC(=O)c2ccc(C)c(C(F)(F)F)c2)cc1C#Cc1nn(C2CCC(O)CC2)c2ncnc(N)c12 (centres unmarked)", "test": "cell-free assay", "setting": "10 µM", "endpoint": "remaining signal", "value": "90%"}
{"SMILES": "Cc1sc(C(=O)NC2COC2)cc1-n1cc(NC(=O)Nc2c(F)cccc2Cl)cn1", "test": "enzyme activity, inhibitor", "setting": "10 µM", "endpoint": "remaining activity", "value": "102%"}
{"SMILES": "CC(C)(C)c1nc(-c2cccc(NS(=O)(=O)c3c(F)cccc3F)c2F)c(-c2ccnc(N)n2)s1", "test": "enzyme activity, inhibitor, radiometric", "setting": "1 µM", "endpoint": "remaining activity", "value": "102%"}
{"SMILES": "Cc1nc(Cc2cccc(C(F)(F)F)c2)sc1-c1ccc(C(N)=O)nc1", "test": "cell-free assay, competition with immobilised ligand", "setting": "1 µM", "endpoint": "remaining binding", "value": "93%"}
{"SMILES": "CNC(=O)c1cc(Oc2ccc(NC(=O)Nc3ccc(Cl)c(C(F)(F)F)c3)cc2)ccn1", "test": "cell-free assay", "setting": "0.3 µM", "endpoint": "inhibition", "value": "51%"}
{"SMILES": "C#Cc1cccc(Nc2ncnc3cc(OCCOC)c(OCCOC)cc23)c1", "test": "cell-free assay", "setting": "0.5 µM", "endpoint": "remaining signal", "value": "115%"}
{"SMILES": "COc1ccc2cc(OCC3(C(=O)O)CN(C(=O)c4ccc(F)cc4)C3)ccc2c1", "test": "cell-free assay, competition with immobilised ligand", "setting": "1 µM", "endpoint": "remaining binding", "value": "100%"}
{"SMILES": "O=C(Nc1cnn(-c2csc(C(=O)NC3COC3)c2)c1)Nc1c(F)cccc1Cl", "test": "enzyme activity, inhibitor", "setting": "5 µM", "endpoint": "remaining activity", "value": "90.1%"}
{"SMILES": "CN([C@@H]1CCc2c(CC(=O)O)c3cc(S(C)(=O)=O)ccc3n2C1)S(=O)(=O)c1ccc(F)cc1", "test": "cell-free assay, competition with immobilised ligand", "setting": "1 µM", "endpoint": "remaining binding", "value": "100%"}
{"SMILES": "CN1CC(Oc2cnc(C#N)cc2-c2ccn3nc(NC(=O)C4CC4)cc3c2)C1", "test": "enzyme activity, inhibitor", "setting": "1 µM", "endpoint": "inhibition", "value": "10%"}
